10 compounds from PMC3377336 (EMBO Molecular Medicine, 2010) can be followed below.

The structures appear in SMILES notation. Counter-ions that a name gives are not always drawn. Like-named read-outs stand apart in the source and are kept apart here.

Data set [1] relates to NB TICs. Kind of data set: Sphere-formation secondary assay, NB TICs. It counts as cell-based, human. Conditions: for Fold difference in potency (EC50, sphere formation) NB TICs vs SKPs: text and legends.
The subject of data set [2] is NB67 cells.
For data set [3], the system named is NB67 cells. Kind of data set: Secondary assay on NB67 TICs. Conditions: same patient as NB12, 2 years later.
Data set [4] has as its system NB12 xenograft tumours. Put plainly: NB12 xenograft tumours in NOD/SCID mice. In kind it is in vivo. Conditions: 14 days.
The test system of the next data set is SKPs. Kind of data set: Sphere-formation secondary assay, SKPs. The conditions noted are these: up to doses of 1 µM. In kind it is cell-based, human.
In the next data set the test system is NB12 TICs. Kind of data set: Cell viability by trypan blue exclusion. In kind it is cell-based, human. Conditions: 50 nM rapamycin.
The test system of another data set is SMS-KCNR cells. Put plainly: Sphere-formation secondary assay, SMS-KCNR. In kind it is cell-based, human. The conditions noted are these: up to doses of 1 µM.
Data set [5] concerns p70S6K and S6RP phosphorylation. Put plainly: Immunoblot of mTOR target proteins. In kind it is cell-based, human. Conditions: 50 nM, 1 h.
The next data set deals with SK-N-AS cells. Put plainly: alamarBlue dose-response assay. Conditions: serial dilutions, alamarBlue day 6, read day 7. It counts as cell-based, human.
The subject of a further data set is SH-SY5Y cells. Put plainly: alamarBlue dose-response assay. It counts as cell-based, human. The conditions noted are these: serial dilutions, alamarBlue day 6, read day 7.
Data set [6] relates to NB TICs. Put plainly: Apoptosis: nuclear morphology, sub-2n DNA content, cleaved PARP. In kind it is cell-based, human. Conditions: 50 nM rapamycin. The essentials: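 NB12 cells (40,000) on lysine/laminin-coated chamber slides, treated in duplicate 24 h after plating, then fixed with 4% paraformaldehyde and 0.5 µg/ml Hoechst 33342; nuclei counted in 15 random fields. For DNA content and blots, 200,000 NB TICs per 25 cm2 flask were treated 48 h post-plating. Cells were ethanol-fixed, RNaseA/propidium iodide 1 h 37 °C, flow cytometry. NP-40 lysates were immunoblotted for cleaved PARP.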

The next data set deals with NB88R2 xenograft tumours. Put plainly: NB88R2 xenograft tumours in NOD/SCID mice. In kind it is in vivo. Conditions: NB88 tumours; 3 mg/kg IP daily, 14 days.
The test system of data set [7] is NB12 xenograft tumours. Put plainly: Sphere formation of cells re-isolated from treated NB12 xenograft tumours. In kind it is in vivo, NOD/SCID mice. The conditions noted are these: dissociated tumours, methylcellulose, 10 days; 3 mg/kg IP daily.

`COc1ccc2c(c[n+](C)c3c4cc5c(cc4ccc23)OCO5)c1OC` [Chelerythrine chloride]: in the data set with NB TICs [1] (sphere formation, NB TICs vs SKPs), the “Selective cytotoxicity for NB TICs (PKC inhibitors)” value is on record as “selectively cytotoxic”.

As to `COc1cc2c(c(OC)c1OC)-c1ccc(OC)c(=O)cc1[C@@H](NC(C)=O)CC2` [Colchicine], the “Cytotoxicity to NB67 cells” value in the data set with NB67 cells [2] is on record as “not cytotoxic”.

Consider `CO[C@H]1C=C[C@@]23c4cc5c(cc4CN(C[C@@H]2O)[C@H]3C1)OCO5` [Crinamine], for which the “Fold difference in potency (EC50, sphere formation) NB TICs vs SKPs” value (“Fold difference in potency” for short) in the data set on NB TICs [1] is reported as greater than 50 fold.

For `C=C1C(=O)O[C@H]2[C@H]1CC/C(C)=C/CC[C@@]1(C)O[C@@H]21` [Parthenolide], in the data set on NB TICs [1], the “Fold difference in potency” value is listed as 3-50 fold.

`COc1cc([C@@H]2c3cc4c(cc3[C@H](O)[C@H]3COC(=O)[C@H]23)OCO4)cc(OC)c1OC` [Podophyllotoxin]: in the data set with NB67 cells [2], the “Cytotoxicity to NB67 cells” value was “not cytotoxic”.

In the case of `CCN(CC)CCCC(C)Nc1c2ccc(Cl)cc2nc2ccc(OC)cc12` (stereo not drawn) [Quinacrine dihydrochloride], the “Fold difference in potency” value in the data set with NB TICs [1] is given as 3-50 fold.

Take `COc1cc([C@@H]2c3cc4c(cc3[C@@H](O[C@@H]3O[C@@H]5CO[C@@H](c6cccs6)O[C@H]5[C@H](O)[C@H]3O)[C@H]3COC(=O)[C@H]23)OCO4)cc(OC)c1O` [Teniposide]: in the data set with NB TICs [1], the “Fold difference in potency” value was greater than 10 fold.

For the compound `CC[C@]1(O)C[C@@H]2CN(CCc3c([nH]c4ccccc34)[C@@](C(=O)OC)(c3cc4c(cc3OC)N(C)[C@H]3[C@@](O)(C(=O)OC)[C@H](OC(C)=O)[C@]5(CC)C=CCN6CC[C@]43[C@@H]65)C2)C1` [Vinblastine sulfate], the “Cytotoxicity to NB67 cells” value in the data set with NB67 cells [3] is listed as “not cytotoxic”. Further, the “Fold difference in potency” value with NB TICs [1] is greater than 10 fold. For the same compound, the “Reduction of tumour weight relative to vehicle-treated controls” value in the data set on NB12 xenograft tumours [4] (0.25 mg/kg IP daily) is on record as 43.4%.

As for `CC[C@]1(O)C[C@H]2CN(CCc3c([nH]c4ccccc34)[C@@](C(=O)OC)(c3cc4c(cc3OC)N(C=O)[C@H]3[C@@](O)(C(=O)OC)[C@H](OC(C)=O)[C@]5(CC)C=CCN6CC[C@]43[C@@H]65)C2)C1` [Vincristine sulfate], in the data set with NB67 cells [3], the “Cytotoxicity to NB67 cells” value is on record as “not cytotoxic”.

`CO[C@H]1C[C@@H]2CC[C@@H](C)[C@@](O)(O2)C(=O)C(=O)N2CCCC[C@H]2C(=O)O[C@H]([C@H](C)C[C@@H]2CC[C@@H](O)[C@H](OC)C2)CC(=O)[C@H](C)/C=C(\C)[C@@H](O)[C@@H](OC)C(=O)[C@H](C)C[C@H](C)/C=C/C=C/C=C/1C` [rapamycin]: the “Effect on sphere formation of SKPs” value with SKPs was “little effect”. In the data set on NB12 TICs, the “Time to decrease of cell viability (trypan blue exclusion)” value was determined as 24 h. Moreover, the “Reduction of tumour weight relative to vehicle-treated controls” value with NB12 xenograft tumours [4] (3 mg/kg IP daily) amounted to 82.6%; in the data set on NB88R2 xenograft tumours, 74.0%. Moreover, the “Effect on sphere formation of SMS-KCNR cells” value in the data set with SMS-KCNR cells is “little effect”. Besides, in [5], the “Phosphorylation of p70S6K and S6RP” value is given as “rapidly inhibited”. In the data set with SK-N-AS cells, the “Sensitivity of SK-N-AS cells, alamarBlue assay” value is listed as “not effective”. For the same compound, the “Sensitivity of SH-SY5Y cells, alamarBlue assay” value in the data set on SH-SY5Y cells is on record as “not effective”. Further, the “Apoptosis in NB12 and NB122R cells” value in the data set on NB TICs [6] is “induced features of apoptosis”. Moreover, the “Reduction of sphere-forming ability in treated tumours” value with NB12 xenograft tumours [7] is on record as 7.75 fold.
